Measured values taken from ChEMBL document CHEMBL2021849, “Synergistic TRAIL sensitizers from Barleria alluaudii and Diospyros maritima” (J Nat Prod, 2012).

Tests used:
[1] = system: ACHN; assay: Ratio of EC50 for human ACHN cells to EC50 for human ACHN cells in presence of 40 ng/ml TRAIL; type: functional
Outline: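 Synergy taken as the ratio of the two EC50 values read from ACHN cell death curves, one run without TRAIL and one with 40 ng/mL TRAIL. Treatment lasted 20–24 h.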

[2] = system: ACHN; assay: Cytotoxicity against human ACHN cells assessed as cell death after 20 to 24 hrs by XTT assay; type: functional, cell-based
[3] = system: ACHN; assay: Cytotoxicity against human ACHN cells assessed as cell death after 20 to 24 hrs by XTT assay in presence of 40 ng/ml TRAIL; type: functional, cell-based

| Structure (SMILES) | Ratio EC50 [1] | EC50 [2] | EC50 [3] |
| --- | --- | --- | --- |
| CC(C)=CC[C@]12O[C@H]1C(=O)c1ccccc1C2=O | 2.4 | 39.7 µM | 16.7 µM |
| CC(C)=CC[C@]12O[C@H]1C(=O)c1cccc(O)c1C2=O | 1.4 | 6.4 µM | 4.7 µM |
| C[C@@H]1CC(=O)c2c(O)cccc2[C@@H]1O | – | > 60 µM | > 60 µM |
| CC1=CC(=O)c2c(ccc(C(C)c3ccc4c(c3O)C(=O)C=C(C)C4=O)c2O)C1=O | – | > 30 µM | > 30 µM |
| CC1=CC(=O)c2c(ccc(-c3ccc4c(c3O)C(=O)C=C(C)C4=O)c2O)C1=O [ELLIPTINONE] | 3.5 | 13.2 µM | 3.8 µM |
| CC1=CC(=O)c2c(O)ccc(-c3ccc(O)c4c3C(=O)C(C)=CC4=O)c2C1=O [MARITINONE] | 3.8 | 5.8 µM | 1.5 µM |
| CC1=CC(=O)c2c(O)cccc2C1=O [PLUMBAGIN] | 2 | 7.3 µM | 3.7 µM |
| Cc1ccc2c(c1)C(=O)c1ccccc1C2=O [TECTOQUINONE] | – | > 50 µM | > 50 µM |
